The subject of assay [1] is Pmp22 expression. To be noted: peripheral nerves of Pmp22 transgenic rats; ref [31]; cited from earlier work.
Assay [2] relates to Pmp22 transgenic rats. The conditions noted are these: progesterone antagonist, ref [31]; cited from earlier work.
Assay [3] relates to Med25 expression. Nature of the assay: Med25 qRT-PCR expression in sciatic nerve of treated Pmp22 transgenic. Type of assay: in vivo, rat. The gist of the method: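 Pmp22-transgenic rats received a progestin diet (20 mg/kg), a progesterone-receptor antagonist, or placebo (12, 12 and 8 animals). RNA was Trizol-extracted from sciatic nerve. Med25 was quantified by TaqMan qRT-PCR with unlabelled forward/reverse primers and a 5′-FAM probe, in triplicate, normalised to 18S rRNA run in parallel. Runs were repeated with GAPDH as the internal control.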

Assay [4] deals with SH3 domain of the Src-family kinase Lck (LckSH3). Nature of the assay: Fluorescence titration binding of synthetic MED25 peptides to Lck SH3. The conditions noted are these: AblSH3 vs LckSH3.
Assay [5] has as its target SH3 domain of Abl (AblSH3) (Homo sapiens, UniProt P00519). Nature of the assay: Fluorescence titration binding of synthetic MED25 peptides to Abl SH3.
The target of assay [6] is SH3 domain of the Src-family kinase Lck (LckSH3) (Homo sapiens, UniProt P06239). In words: Fluorescence titration binding of synthetic MED25 peptides to Lck SH3.

We go through four compounds from article PMC2847151 (Neurogenetics, 2009).

Sequence of SH3 domain of Abl (AblSH3) (P00519 61-121 limits assumed): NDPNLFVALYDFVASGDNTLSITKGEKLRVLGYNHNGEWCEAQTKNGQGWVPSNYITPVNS
Sequence of SH3 domain of the Src-family kinase Lck (LckSH3) (Homo sapiens, UniProt P06239) (P06239 61-121 limits assumed): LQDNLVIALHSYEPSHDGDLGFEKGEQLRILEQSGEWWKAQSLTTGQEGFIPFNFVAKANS

On to `CN(C)c1ccc([C@H]2C[C@]3(C)[C@@H](CC[C@]3(O)CCCO)[C@@H]3CCC4=CC(=O)CCC4=C32)cc1` [onapristone], for which the Pmp22 expression result in assay [1] is given as “decreases its expression”. Also, in assay [2], the phenotype result is on record as “improvement of the phenotype”. Besides, the “Med25 expression after treatment” value in assay [3] (Pmp22^++/+ rats, onapristone) is reported as “no significant reducing effect”.
With `CC(=O)[C@H]1CC[C@H]2[C@@H]3CCC4=CC(=O)CC[C@]4(C)[C@H]3CC[C@]12C` [progesterone], the Pmp22 expression entry in assay [1] is “increases Pmp22 expression”. The “Med25 expression after treatment” value in assay [3] (Pmp22^++/+ male rats, progesterone 20 mg/kg diet) is “further increase of the Med25 expression”.
Take “Ac-QLPPGPPGAPKPPPAS-NH2 [wild-type MED25, Ac-QLPPGPPGAPKPPPAS-CONH2]”: the “binding affinity Abl SH3 compared with Lck SH3 (specificity)” value in assay [4] is “significantly stronger to Abl than to Lck”.
Turning to “Ac-QLPPGPPGVPKPPPAS-NH2 [mutant, Ac-QLPPGPPGVPKPPPAS-CONH2]”, the equilibrium dissociation constant (Kd) worked out at 2.91 ± 0.66 µM in assay [5] and 5.38 ± 1.05 µM in assay [6]. For the same compound, the “affinity for Abl SH3, effect of mutation” value in assay [5] (mutant vs wild-type peptide) was “almost unaltered by the mutation”. For the same compound, the “binding affinity Abl SH3 compared with Lck SH3 (specificity)” value in assay [4] was “very similar affinity”.
